The subject of data set [1] is Trypanosoma cruzi. Put plainly: Antitrypanosomal activity against Trypanosoma cruzi infected in African green monkey Vero cells assessed as reduction in number of amastigotes per infected cell measured up to 10 days by Giemsa staining based hemocytometry. In kind it is functional. To be noted: time day <=10. In a few lines: (§1)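 Vero cells infected with metacyclic forms (10:1) were exposed to one concentration per compound immediately after infection for 12 h at 37 °C, 5% CO2. After washing, cultures were kept 10 days with fresh medium every 48 h. Every 48 h, % infected cells and amastigotes per infected cell (200 Giemsa-stained cells) and medium trypomastigotes (Neubauer) were scored. Means of three experiments.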

For data set [2], the system named is Trypanosoma cruzi. Put plainly: Antitrypanosomal activity against Trypanosoma cruzi infected in African green monkey Vero cells assessed as reduction in infection rate measured up to 10 days by Giemsa staining based hemocytometry. Type of data set: functional. To be noted: time day <=10. An outline of the steps: as §1
Data set [3] deals with Trypanosoma cruzi. Put plainly: Antitrypanosomal activity against Trypanosoma cruzi Arequipa amastigote forms infected in African green monkey Vero cells incubated for 72 hrs by Giemsa staining based micrscopy. In kind it is functional, organism-based. In a few lines: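 Vero cells (RPMI, 10% inactivated FBS, 37 °C, 5% CO2) were seeded at 1×10^4/well on coverslips and cultured 2 days. They were infected 24 h with metacyclic forms at 10:1. After washing off free parasites, drugs were added at 0.1–100 µM for 72 h. Slides were methanol-fixed and Giemsa-stained; amastigotes were counted in 200 host cells versus untreated. IC50 was calculated.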

In data set [4] the test system is Trypanosoma cruzi. Put plainly: Antitrypanosomal activity against Trypanosoma cruzi Tulahuen epimastigote forms incubated for 72 hrs by hemocytometry. Type of data set: functional, organism-based. In a few lines: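 Epimastigotes grown in MTL medium with 10% inactivated FBS at 28 °C. Compounds were dissolved in DMSO (0.01% v/v) and added at 0.1–100 µM for 72 h. Parasites were counted in a Neubauer chamber. IC50 (50% growth inhibition) was derived by linear regression of Kc values. Values are averages of four determinations.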

Data set [5] relates to Trypanosoma cruzi. Nature of the data set: Antitrypanosomal activity against Trypanosoma cruzi SN3 trypomastigote froms infected in mouse blood incubated for 24 hrs by Neubauer chamber based assay. Type of data set: functional, organism-based. In a few lines: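 Mouse blood taken at peak parasitemia (day 7) was diluted with uninfected blood to 4×10^6 trypomastigotes/mL, then 1:2 in RPMI 1640. Drugs from DMSO stocks were added at 1, 10, 25, 50 and 100 µM and incubated 24 h at 4–8 °C. Parasites were counted in a Neubauer chamber in triplicate. IC50 was calculated versus control.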

Data set [6] relates to Trypanosoma cruzi. Nature of the data set: Antitrypanosomal activity against Trypanosoma cruzi Arequipa trypomastigotes infected in BALB/c mouse assessed as reduction in mouse mortality measured during acute phase (days 0 to 40 post infection) at 50 to 100 mg/kg, po dosed on alternating days (7 to 15 days post infection). In kind it is functional, organism-based. To be noted: dose 50-100 mg/kg.

Data set [7] deals with Trypanosoma cruzi. Put plainly: Antitrypanosomal activity against Trypanosoma cruzi Arequipa trypomastigotes infected in BALB/c mouse assessed as parasitemia re-activation level measured during chronic phase ( day 90 post infection) at 100 mg/kg, po dosed on alternating days (7 to 15 days post infection) relative to acute phase infection (reference value: […]%). Type of data set: functional.

Data set [8] concerns Trypanosoma cruzi. Nature of the data set: Antitrypanosomal activity against Trypanosoma cruzi Arequipa trypomastigotes infected in BALB/c mouse assessed as parasitemia re-activation level measured during chronic phase ( day 90 post infection) at 50 mg/kg, po dosed on alternating days (7 to 15 days post infection) relative to acute phase infection (reference value: […]%). In kind it is functional.

The test system of data set [9] is Trypanosoma cruzi. Put plainly: Antitrypanosomal activity against Trypanosoma cruzi Arequipa trypomastigotes infected in BALB/c mouse assessed as reduction in parasitemia level in adipose tissue measured during acute phase (days 0 to 40 post infection) at 100 mg/kg, po dosed on alternating days (7 to 15 days post infection) by PCR analysis. In kind it is functional, organism-based.

Data set [10] relates to Trypanosoma cruzi. Put plainly: Antitrypanosomal activity against Trypanosoma cruzi Arequipa trypomastigotes infected in BALB/c mouse assessed as reduction in parasitemia level in stomach measured during acute phase (days 0 to 40 post infection) at 100 mg/kg, po dosed on alternating days (7 to 15 days post infection) by PCR analysis. Type of data set: functional, organism-based.

Data set [11] has as its system Trypanosoma cruzi. Nature of the data set: Antitrypanosomal activity against Trypanosoma cruzi Arequipa trypomastigotes infected in BALB/c mouse assessed as reduction in splenomegaly by measuring weight percent of spleens […] at 100 mg/kg, po dosed on alternating days (7 to 15 days post infection) by PCR analysis (reference value: 1.603%). In kind it is functional.

For data set [12], the system named is Trypanosoma cruzi. Put plainly: Inhibition of Trypanosoma cruzi Arequipa Fe-SOD at <50 uM by NBT dye based spectrophotometry. To be noted: dose microM <50. An outline of the steps:
(§2)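 Fe-SOD source: Arequipa epimastigote homogenate (STE buffer pH 7.8, sonication, centrifugation, supernatant; protein by Bradford); CuZn-SOD was commercial human erythrocyte enzyme. Activity was measured as NBT reduction by superoxide in 50 mM potassium phosphate pH 7.8, with compounds at 5 concentrations (1–100 µM). A560 was read before and after 10 min under lamp light with stirring. Three rate determinations; Newman–Keuls test.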

Data set [13] addresses T1, Superoxide dismutase [Cu-Zn] (Homo sapiens, UniProt P00441). Nature of the data set: Inhibition of human erythrocyte CuZn-SOD at 100 uM by NBT dye based spectrophotometry. An outline of the steps: as §2
The nature of data set [14]: Inhibition of Trypanosoma cruzi Arequipa Fe-SOD by NBT dye based spectrophotometry. An outline of the steps: as §2
Data set [15] addresses T1, Superoxide dismutase [Cu-Zn]. Nature of the data set: Inhibition of human erythrocyte CuZn-SOD by NBT dye based spectrophotometry. In a few lines:
as §2

The nature of data set [16]: Genotoxicity in Salmonella typhimurium TA100 at 0.03 to 2.25 ug/plate incubated for 48 hrs in presence of liver S9 fraction by Ames test. In kind it is toxicity, subcellular. To be noted: salmonella enterica subsp. enterica serovar typhimurium, s9, 48 h. An outline of the steps: (§3)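 Preincubation Ames assay. […] Top agar with trace histidine/biotin (0.05 mM each) was added and poured onto glucose minimal agar. Plates were incubated 48 h at 37 °C and His+ revertants counted. DMSO was the negative control, with strain-appropriate positive controls. Technical triplicates.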

Data set [17] in a line: Genotoxicity in Salmonella typhimurium TA102 at 0.03 to 2.25 ug/plate incubated for 48 hrs in absence of liver S9 fraction by Ames test. Type of data set: toxicity. To be noted: salmonella enterica subsp. enterica serovar typhimurium, s9, 48 h. In a few lines:
as §3
In general terms: In the Ames test, an excess of revertant colonies over the control signals mutagenicity.

Data set [18] can be described thus: Genotoxicity in Salmonella typhimurium TA1535 at 0.03 to 2.25 ug/plate incubated for 48 hrs in absence of liver S9 fraction by Ames test. Type of data set: toxicity. To be noted: salmonella enterica subsp. enterica serovar typhimurium, s9, 48 h. In a few lines: as §3
Data set [19] in a line: Genotoxicity in Salmonella typhimurium TA1535 at 0.03 to 2.25 ug/plate incubated for 48 hrs in presence of liver S9 fraction by Ames test. Type of data set: toxicity, subcellular. To be noted: salmonella enterica subsp. enterica serovar typhimurium, s9, 48 h. An outline of the steps: as §3

The source made the active and inactive calls. The rule behind the calls is not given here.

T1 sequence (P00441 whole entry): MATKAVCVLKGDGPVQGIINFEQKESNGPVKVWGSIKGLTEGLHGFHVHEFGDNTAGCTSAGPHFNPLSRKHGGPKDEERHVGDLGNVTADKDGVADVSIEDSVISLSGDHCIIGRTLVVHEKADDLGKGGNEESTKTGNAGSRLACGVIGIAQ

Turning to `O=C(CCN1CCN(c2ccc(F)cc2)CC1)c1csc2ccc(F)cc12`, the “inhibition (INH)” value in the data set on Trypanosoma cruzi [1] came out at 49%; with Trypanosoma cruzi [2], 54%. Moreover, the half-maximal inhibitory concentration (IC50) (in general, the concentration that gives 50% inhibition) in the data set on Trypanosoma cruzi [3] came out at 12.7 µM; with Trypanosoma cruzi [4] it was 0.4 µM; in the data set on Trypanosoma cruzi [5], 5.1 µM; in data set [14], 16.8 µM; in data set [15], 215 µM. In addition, the result in the data set on Trypanosoma cruzi [6], in the data set with Trypanosoma cruzi [9] and with Trypanosoma cruzi [10] was Active. Further, the Activity in the data set on Trypanosoma cruzi [7] is reported as 0%; with Trypanosoma cruzi [8] it was 0%; in data set [16], “Non-Toxic”; in data set [17], “Non-Toxic”; in data set [18] it was “Non-Toxic”; in data set [19], “Non-Toxic”. The Spleen weight percent with Trypanosoma cruzi [11] turned out to be 0.825%. Moreover, in the data set on Trypanosoma cruzi [12], the inhibition (as a rule, how much of the control response was suppressed) was 100%. The inhibition entry in data set [13] is “inactive”.

As for `O=C(CCN1CCN(c2ccc(C(F)(F)F)cc2)CC1)c1csc2ccc(F)cc12`, the “inhibition (INH)” value in the data set with Trypanosoma cruzi [1] was found to be 64%; in the data set on Trypanosoma cruzi [2] it was 47%. Also, the IC50 in the data set with Trypanosoma cruzi [3] worked out at 27.9 µM; in the data set on Trypanosoma cruzi [4] it was 14 µM; in the data set with Trypanosoma cruzi [5] it was 6.6 µM; in data set [14], 102 µM; in [15], 206 µM. Further, the result in the data set on Trypanosoma cruzi [6], in the data set on Trypanosoma cruzi [9] and with Trypanosoma cruzi [10] was Active. Also, the Activity is 0% in the data set with Trypanosoma cruzi [7]; “Non-Toxic” in data set [16]; “Non-Toxic” in data set [17]; “Non-Toxic” in [18]; “Non-Toxic” in data set [19]. Also, in the data set on Trypanosoma cruzi [11], the Spleen weight percent is recorded as 1.041%. The inhibition entry in data set [13] was “inactive”.

(Values after ChEMBL document CHEMBL4680103, “In Vitro and in Vivo Anti-Trypanosoma cruzi Activity of New Arylamine Mannich Base-Type Derivatives” (J Med Chem, 2016).)
